From PubChem BioAssay AID1515 (The Scripps Research Institute Molecular Screening Center, 2009)
The whole screen tested about 220,000 compounds, of which about 440 (0.2%) were called active. The entries come from a sample that favours actives as a whole. A number with no mark means an inactive call.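 Rule for the calls: active = inhibition above the campaign mean of all tested compounds plus 3 SD (cut at about 14% in these data); inactive = the rest.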

Target: Serine hydrolase RBBP9 (Homo sapiens) (UniProt O75884)
Assay: human RBBP9 inhibitors, primary screen, biochemical, fluorescence polarization, FP-Rh probe, HTS (AID 1515);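 note: plate controls were DMSO wells with RBBP9 for no effect and wells lacking RBBP9 protein for full effect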
Conditions: recombinant RBBP9, FP-Rh probe fluorescence polarization; at 7.94 µM; active compounds read high
Procedure, shortened: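 Test system: recombinant human RBBP9. Quantity: 2.5 µM RBBP9 dispensing solution, before mixing. Detection: FP readout at 525/598 nm. Reagent: Serine-hydrolase probe FP-Rh, 375 nM pre-mixing. Measure: % inhibition. Control set: DMSO-treated enzyme wells and wells lacking RBBP9. Buffer or medium: Tris-NaCl-Pluronic buffer, pH 8.0. Times: preincubation 30 min plus labeling 45 min at 25 °C.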

Sequence of Serine hydrolase RBBP9 (Homo sapiens) (O75884 whole entry, looked up): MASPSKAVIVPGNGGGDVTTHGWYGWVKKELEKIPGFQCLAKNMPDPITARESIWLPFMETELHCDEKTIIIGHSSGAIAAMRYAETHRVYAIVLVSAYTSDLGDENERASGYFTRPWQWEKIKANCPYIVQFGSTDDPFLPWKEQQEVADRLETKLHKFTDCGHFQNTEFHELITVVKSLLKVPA

Structure (SMILES) | inhibition
CC(C)(C)C1CCC(C(=O)Nc2cccnc2)CC1 (stereo not drawn) | -3.33%
O=C(CCCC(=O)N(CC(=O)NC1CCCC1)Cc1ccccc1Cl)Nc1ccccn1 | 16.9% (active)
O=c1[nH][nH]c(=O)c2cc(N3CCCC3)ccc12 | 0.44%
C=CS(=O)c1sc(Cl)c(N2CCOCC2)c1[N+](=O)[O-] (stereo not drawn) | 17.3% (active)
CC(C)(C)Nc1c(N)c(=O)oc2ccccc12 | -7.21%
COc1ccc(N2C(=O)C3CCCN3C2c2cccs2)cc1 (stereo not drawn) | -3.07%
Cc1cc(CO)nn1-c1ccc([N+](=O)[O-])cc1 | -1.67%
CC(=O)Nc1nc(C)c(-c2csc(Nc3ccc(S(N)(=O)=O)cc3)n2)s1 | -4.68%
COc1ccc2c(c1)CC[C@@H]1[C@@H]2CC[C@]2(C)C(=O)CC[C@@H]12 | -1.04%
CCOC(=O)c1sc(=NC(=O)/C=C/c2cccs2)n(C)c1C | -10.7%
CN(C)c1ccc(C=NCCc2ccc(S(N)(=O)=O)cc2)cc1 | -3.47%
COc1ccc(OC)c(NC(=S)N2CCc3ccccc3C2)c1 | 1.81%
Cc1cccc(-c2nc3c(c(SCC(=O)N4CCOCC4)n2)CCCC3)c1 | 11.1%
COc1cccc(N(Cc2nnc3n2CCCCC3)C(=O)Nc2ccccc2F)c1 | -3.77%
CCC(=O)Nc1c(C)n[nH]c1C | -4.5%
CCN(CC)C(=O)Oc1ccc(OC(=O)N(CC)CC)cc1 | 3.51%
COc1ccc(/C=C(\C#N)C(=O)ONC2=NCCCCC2)cc1 | -9.38%
O=c1nc(N/N=C/c2ccco2)cn[nH]1 | -3.99%
COC(=O)c1cccc(NS(C)(=O)=O)c1 | 2.15%
Cc1cc(C)c[n+](-c2nc3ccccc3nc2[N-]S(=O)(=O)c2cccs2)c1 | -7.26%
COc1ccc(NC(C)=O)cc1NC(=O)CN1CCN(C2c3ccccc3-c3ccccc32)CC1 | -0.61%

Structure (SMILES) | inhibition
COc1cc(/C=C2/C(=O)ON=C2C)ccc1OCc1ccccc1F | -7%
Cc1ccc(-c2nc(C#N)c(NCCCn3ccnc3)o2)cc1 | -5.98%
COc1cc(/C=N/NC(=O)c2ccccc2)ccc1OS(=O)(=O)c1ccccc1 | -11.2%
CN1CCNC(=O)C1CC(=O)N1CC=C(c2ccc(F)cc2)CC1 (stereo not drawn) | 1.72%
Cc1cc(/C=C(/C#N)C(=O)Nc2ccc(Cl)cc2)c(C)n1-c1cccnc1 | -4.94%
CCOc1ccc(N2C(=O)CN(c3cccc4ccccc34)C2=S)cc1 | -4%
COc1ccccc1NC(=O)C1=C(C)NC(=O)NC1c1ccc(C)s1 (stereo not drawn) | -5.66%
CC1CCN(C2=NC(=O)/C(=C/c3cn[nH]c3-c3ccccc3)S2)CC1 | -1.8%
COC(=O)CC(=O)N1CCN(c2ccc(Cl)c(Cl)c2)CC1 | 0.17%
N#Cc1cc([N+](=O)[O-])ccc1Oc1cccc(/C=N/NC(=O)c2ccc(Cl)cc2)c1 | 1.74%
Cc1ccc(CS(=O)(=O)CCC(=O)NC2CC2)cc1 | -3.2%
COc1cc(/C=N/NC(=O)Nc2ccccc2)ccc1OCCOc1ccccc1C | 65.1% (active)
COC(=O)COc1ccc(C2NC(=O)NC(C)=C2C(=O)NCc2ccccc2)cc1OC (stereo not drawn) | -2.89%
CCCC(NC(=O)c1ccco1)c1nc2ccccc2[nH]1 (stereo not drawn) | 0.23%
O=C(NCc1ccccn1)c1ccc2nc(-c3ccco3)c(-c3ccco3)nc2c1 | -0.69%
O=c1[nH]n(-c2ccc([N+](=O)[O-])cc2)c(=O)c2ccccc12 | 15.9% (active)
O=[N+]([O-])c1c(NCCO)cc(Sc2nc3ccccc3s2)c2nonc12 | 16.6% (active)
CC1(C)CC2CC(C)(CN2c2ncnc3ccc(Br)cc23)C1 (stereo not drawn) | -2.76%
CCC(CC)c1nnc(NC(=O)/C=C/c2ccco2)s1 | -5.03%
COc1cc(OC)cc(-c2nc(=S)n3ccsc3n2)c1 | 0.8%
CCN1C(=O)/C(=C\N2CCOCC2)SC1=S | -5.07%

Structure (SMILES) | inhibition
C/C(=N/Nc1nc(-c2ccccc2)c(CC(=O)O)s1)c1ccccc1 | 17% (active)
CC(OC(=O)c1ccc(NS(=O)(=O)c2ccc3[nH]c(=O)[nH]c3c2)cc1)C(=O)Nc1cccc(Cl)c1Cl (stereo not drawn) | -24.3%
O=C1CN(C(=O)CN2C(=O)NC3(CCCCC3)C2=O)c2ccccc2N1 | -4.87%
COc1cccc(NCCC(=O)c2cccc([N+](=O)[O-])c2)c1 | -8.98%
COc1ccc(C(=O)NN2C(=O)C3C(c4ccccc4)C=CC(c4ccccc4)C3C2=O)cc1 (stereo not drawn) | -6.27%
Cc1ccccc1C(=O)Nc1ccc(N2CCCCCC2)cc1 | -6.04%
CC1CCC(NS(=O)(=O)c2ccc3c(c2)n(C)c(=O)c(=O)n3C)CC1 (stereo not drawn) | -2.22%
CN(C)c1nnnn1-c1ccc(Cl)cc1 | 3.3%
COc1ccc(-c2nnn(Cc3nc(N)nc(N4CCCCC4)n3)n2)cc1 | -9.6%
O=C(NCC1CCCO1)C1CCN(C2CCN(C(=O)C3CCCCC3)CC2)CC1 (stereo not drawn) | -1.77%
CCN(CC)Cc1nc2sc(C)c(C)c2c(=O)[nH]1 | 0.79%
O=C(O)c1ccccc1-c1ccccc1C(=O)Nc1nccs1 | -2.01%
Brc1ccc(-c2n(-c3ccccn3)c3ccccc3[n+]2-c2ccccn2)cc1 | 0.06%
Oc1ccc(N=Cc2c(O)ccc3ccccc23)cc1 | 5.11%
O=[N+]([O-])c1ccc(N2CCN(c3ccc(O)cc3)CC2)c(Cl)c1 | -8.4%
CCC(=O)c1ccc(OCC(O)CN2CC(C)OC(C)C2)cc1 (stereo not drawn) | -8.04%
COCCNC(=O)Nc1ccc2nc(-c3ccco3)c(-c3ccco3)nc2c1 | 17.9% (active)
CCCC(=O)Nc1ccc2c(c1)nc(CCNC(=O)c1ccco1)n2C | -8.19%
Cc1ccc(Sc2ccncc2S(N)(=O)=O)cc1 | -3.25%
Cc1ccc(C(O)P(=O)(OC(C)C)c2ccc(N(C)C)cc2)cc1 (stereo not drawn) | -1.11%
Brc1cc(/C=N/n2cnnc2)oc1Br | -14.7%
